Screens from PubChem.
In the library only some 3.7% were active in any assay of this set; here they are far more common.
Dynein transport: inhibitors of GR-EGFP nuclear translocation, primary screen, dynein cargo transport inhibitor project, imaging, high-content, 3617.4 mouse cells. test concentration mostly 20 µM; stimulated with dexamethasone, 1 µM; hits give low values. z-score, hits read low. 220,000 tested, 0.47% active;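 active = plate z-score of nuclear minus cytoplasmic receptor signal below a set negative limit, without overly bright fluorescence or cell loss, cut at about -3.5 in these data, passing the limit was not always enough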;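 also: z-score of nuclear minus cytoplasmic ring GR-EGFP intensity difference per well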
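Buffer or medium – tet-free medium with charcoal-stripped serum · Signal – automated 10x imaging of fixed Hoechst-stained cells · Also added – dexamethasone agonist, 1.0 µM final, for 30 min · Incubation – induction 48 h, compound 1 h, agonist 30 min · Read-out – GR-EGFP nuclear translocation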
Mdm2 ligase inh: MDM2-luciferase reporter signal enhancers, primary screen, MDM2 E3 ligase inhibitor project, cell-based, luminescence, 1536-well. signal enhancement, % at 5 µM. cell-based MDM2 ubiquitination luciferase reporter, 2 h; 0 = plate control, 100 = twice control, blank-subtracted. 210,000 tested, 0.11% active. AID 1230, 2008;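 active = signal enhancement of 30% or more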;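 also: luminescence tracks abundance of the self-degrading MDM2-luciferase fusion protein; higher signal means inhibition of MDM2 E3 ligase activity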
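Material: stable MDM2–luciferase fusion reporter cells / Quantity: 2000 cells/well / Dosing: single 5 µM compound dose, 0.2% final DMSO / Buffer or medium: DMEM / Schedule: 4 h cell settling then 2 h compound exposure, 37 °C / Detection: luminescence with SteadyLite reagent, 15 min at room temperature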
UPR CHOP act: activators of apoptotic CHOP UPR arm, primary screen, cell-based, CHO-CHOP luciferase reporter, luminescence, uHTS; UPR activation; percent of tunicamycin response over DMSO baseline; activation, % at 10 µM; 330,000 tested, 0.34% active;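 active = at 10 µM dose, activation of 40% or more, normalized to positive control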
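System: CHO-CHOP luciferase reporter cell line; amount: 500 cells/well; buffer or medium: F12 medium containing 10% fetal bovine serum; incubation: 6 h compound exposure at 37 °C after overnight seeding; measured by: luciferase luminescence after 10 min with Steady-Glo reagent; evaluation: % reporter activation, DMSO baseline versus tunicamycin full activation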
Mdm2 MdmX PPI: inhibitors of human Mdm2-MdmX association, primary screen, cell-based, luminescence, split luciferase, SaOS-2, uHTS; Protein Mdm4 (Homo sapiens) + E3 ubiquitin-protein ligase Mdm2 (Homo sapiens), …; SaOS-2 split-luciferase Mdm2/MdmX complementation; inhibition, % at 8 µM; 330,000 tested, 3% active; AID 485346, 2010;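 active = inhibition of at least 50% at 8 µM in the primary screen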
Target sequence (O15151 whole entry, looked up): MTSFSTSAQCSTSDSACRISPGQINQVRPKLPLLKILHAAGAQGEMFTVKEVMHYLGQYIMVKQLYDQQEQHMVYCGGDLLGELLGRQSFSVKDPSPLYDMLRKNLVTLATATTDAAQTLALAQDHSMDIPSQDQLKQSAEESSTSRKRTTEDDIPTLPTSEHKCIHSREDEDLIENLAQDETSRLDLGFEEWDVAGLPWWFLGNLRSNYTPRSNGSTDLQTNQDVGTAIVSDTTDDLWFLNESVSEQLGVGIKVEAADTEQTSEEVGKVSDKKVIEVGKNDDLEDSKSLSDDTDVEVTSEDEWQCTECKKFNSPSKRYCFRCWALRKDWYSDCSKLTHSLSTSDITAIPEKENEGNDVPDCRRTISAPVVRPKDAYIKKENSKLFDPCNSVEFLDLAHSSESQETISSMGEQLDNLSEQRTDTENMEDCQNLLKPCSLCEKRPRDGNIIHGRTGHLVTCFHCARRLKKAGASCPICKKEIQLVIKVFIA
Target sequence (Q00987 whole entry, looked up): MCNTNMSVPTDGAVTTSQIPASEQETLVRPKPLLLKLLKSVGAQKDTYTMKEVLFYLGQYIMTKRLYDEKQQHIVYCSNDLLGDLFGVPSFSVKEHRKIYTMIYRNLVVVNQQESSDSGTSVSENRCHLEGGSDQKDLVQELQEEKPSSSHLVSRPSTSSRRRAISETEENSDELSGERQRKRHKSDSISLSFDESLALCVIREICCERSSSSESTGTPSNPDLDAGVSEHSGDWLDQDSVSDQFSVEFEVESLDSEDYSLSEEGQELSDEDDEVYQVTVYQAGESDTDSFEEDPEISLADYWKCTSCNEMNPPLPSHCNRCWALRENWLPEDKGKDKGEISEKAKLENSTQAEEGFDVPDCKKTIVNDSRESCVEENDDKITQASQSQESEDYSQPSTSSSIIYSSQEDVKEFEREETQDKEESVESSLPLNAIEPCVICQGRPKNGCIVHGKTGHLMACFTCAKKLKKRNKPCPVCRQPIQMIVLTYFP
UPR XBP1 act: activators of adaptive XBP1 UPR arm, primary screen, cell-based, CHO-XBP1 luciferase reporter, luminescence, uHTS; activation, % at 20 µM; 330,000 tested, 0.33% active; IRE1-XBP1 UPR activation; percent of tunicamycin response, DMSO as zero;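 active = versus positive control, 20 µM dose yields 30% or more activation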
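assay system = CHO-XBP1 luciferase reporter cells | amount = 1000 cells/well | buffer or medium = F12 plus 10% FBS | compound dosing = single point, 20 µM final compound, 1% DMSO | incubation = 16-18 h cell attachment at 37 °C, then 6 h compound exposure | detection = Steady-Glo luminescence read | controls = tunicamycin 10 µg/mL and vehicle-only wells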
Beta2AR agonist: beta2AR agonists driving receptor internalization, primary screen, cell-based, FAP fluorogen, flow cytometry. 340,000 tested, 0.43% active. AID 504454, 2011. Am2.2-beta2AR cells. Beta-2 adrenergic receptor (Homo sapiens), P07550. response, % (test concentration not listed);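 active = response above a set limit, near 3 SD of response in nonfluorescent compounds, cut at about 42% in these data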
B2AR ag CP1: beta2AR agonists via receptor internalization, confirmation, cell-based, FAP fluorogen, flow cytometry, single point, cherry pick 1; shares compounds with Beta2AR agonist; Am2.2-beta2AR cells, FAP surface receptor; hits give low values; percent response (surface receptor), % at 10 µM; 1,100 tested, 25% active;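 active = surface receptor percent response at or below 58%, roughly 3 SD from nonfluorescent compounds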
B2AR FAP counter: flagged in Am2.2 fluorescence counterscreen for beta-2AR agonists; shares compounds with Beta2AR agonist; Am2.2 cells, FAP fluorogen flow cytometry; hits give low values; calls only at 10 µM; 1,100 tested, under 10 active; AID 588765;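 active = percent response below a set limit in fluorescence channel 1 and below 50% in channel 8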
Large screens that a line does not name were inactive (follow-up assays come after a bar, where shown).

CCOC(=O)C1=C(N)OC2=C(C(=O)CCC2)C12C(=O)N(C)c1ccccc12 (centres undefined)	none
COC(=O)C1=C(c2cccc(OCc3ccccc3)c2)C[C@@H]2CC[C@H]1N2C(=O)NCc1ccccc1	none (no result: Dynein transport, Mdm2 ligase inh)
OC(CNCc1ccccc1)c1ccc(Cl)cc1 (centres undefined)	none (no result: Dynein transport, Mdm2 ligase inh, UPR CHOP act, Mdm2 MdmX PPI, UPR XBP1 act) | B2AR ag CP1 inactive | B2AR FAP counter inactive
COC(=O)C1=C(c2cccc(OCc3ccccc3)c2)C[C@@H]2CC[C@H]1N2C(=O)NCc1cccc(F)c1	Beta2AR agonist 54.3 (no result: Dynein transport, Mdm2 ligase inh) | B2AR ag CP1 45.9 | B2AR FAP counter inactive
COC(=O)C1=C(c2cccc(OC)c2OC)C[C@@H]2CC[C@H]1N2C(=O)NCC1CC1	none (no result: Dynein transport, Mdm2 ligase inh)
